The source made the active and inactive calls. No cut-off for these calls is given here.
Tests used:
Plasmodium falciparum [1] = experiment: Antimalarial activity against Plasmodium falciparum K1 assessed as reduction in parasite growth measuring [3H]-hypoxanthine uptake by microculture radioisotope technique; format: functional, organism-based
Method in brief: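 P. falciparum K1 (multidrug-resistant) cultured in vitro by Trager–Jensen method. Growth inhibition read as [3H]-hypoxanthine uptake in a microculture radioisotope assay (Desjardins method). Samples tested up to a maximum final concentration of 10 μg/mL. IC50 taken as the concentration giving 50% reduction in parasite growth. Dihydroartemisinin served as reference.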

MCF7 = experiment: Cytotoxicity against human MCF7 cells by colorimetric method; format: functional, cell-based
Method in brief: (§1)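 Human epidermoid carcinoma KB, breast cancer MCF7 and small cell lung cancer NCI-H187 lines assayed by the Skehan colorimetric method. Test samples at a maximum final concentration of 50 μg/mL. Doxorubicin served as reference. Values are reported as IC50.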

KB = experiment: Cytotoxicity against human KB cells by colorimetric method; format: functional, cell-based; method in brief: as §1
NCI-H187 = experiment: Cytotoxicity against human NCI-H187 cells by colorimetric method; format: functional, cell-based; method in brief: as §1
[2] = test system: Mycobacterium tuberculosis; experiment: Antimycobacterial activity against Mycobacterium tuberculosis H37Ra at 50 ug/ml by MABA; format: functional, organism-based
Method in brief: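 M. tuberculosis H37Ra was tested in vitro by microplate Alamar Blue assay (MABA). 50 μg/mL was the highest test concentration. Isoniazid was run as the reference standard.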

Plasmodium falciparum [3] = experiment: Antimalarial activity against Plasmodium falciparum K1 assessed as reduction in parasite growth measuring [3H]-hypoxanthine uptake at 10 ug/ml by microculture radioisotope technique; format: functional, organism-based
[4] = Homo sapiens, MCF7, read-out: IC50

Compound	IC50 (Plasmodium falciparum [1])	IC50 (MCF7; [4])	IC50 (KB)	IC50 (NCI-H187)	Activity [2]	IC50 (MCF7; mcf7)	Activity (Plasmodium falciparum [3])
COc1cc(OC)c2c(c1)O[C@H](c1ccc(O)c(O)c1)CC2 [(2S)-3',4'-DIHYDROXY-5,7-DIMETHOXYFLAVAN]	9.66 µM	49.1 µM	31.8 µM	10.4 µM	inactive	–	–
COc1cccc2c1C(=O)c1c(O)c3c(c(O)c1C2=O)C[C@@](O)(C(=O)CO)C[C@@H]3O[C@H]1C[C@H](N)[C@H](O)[C@H](C)O1 [DOXORUBICIN]	–	–	0.38 µM	0.12 µM	–	–	–
COc1cc([C@@H]2CCc3cc(OC)c(OC)cc3O2)ccc1O [(2S)-4'-HYDROXY-6,7,3'-TRIMETHOXYFLAVAN]	–	–	106 µM	125 µM	inactive	Not Active	inactive
COc1cc2c(cc1OC)O[C@H](c1ccc(O)c(O)c1)CC2 [(2S)-3',4'-DIHYDROXY-6,7-DIMETHOXYFLAVAN]	15.7 µM	75 µM	43.1 µM	51.4 µM	inactive	–	–
COc1ccc2c(c1)O[C@H](c1ccc(O)c(OC)c1)CC2 [(2S)-4'-HYDROXY-7,3'-DIMETHOXYFLAVAN]	–	88.4 µM	97.9 µM	60.2 µM	inactive	–	inactive
COc1cc([C@@H]2CCc3cc(O)c(OC)cc3O2)ccc1O	–	90.1 µM	69 µM	76.5 µM	inactive	–	inactive
COc1cc(CCCc2cc(O)c(OC)cc2OC)ccc1O	–	23.1 µM	24.6 µM	34.6 µM	inactive	–	inactive
COc1cc(CCCc2cc(OC)c(O)c(OC)c2)ccc1O	14.5 µM	72 µM	46 µM	42.1 µM	inactive	–	–
COc1cc(CCCc2c(OC)cc(O)cc2OC)ccc1O	–	64.2 µM	49.3 µM	96 µM	inactive	–	inactive
C[C@H]1[C@@H](O)O[C@@H]2O[C@@]3(C)CC[C@H]4[C@H](C)CC[C@@H]1[C@@]24OO3 [ARTENIMOL]	0.00142 µM	–	–	–	–	–	–
COc1cc2c(cc1O)CC[C@@H](c1ccc(O)c(O)c1)O2	13 µM	110 µM	24.6 µM	72 µM	inactive	–	–
